Measurements taken from the EternaBench riboswitch data.

Test system: MS2 coat protein
Assay: apparent Kd, MS2 coat protein; higher = weaker binding; RNA-MaP array; FMN 200 µM where present
Method in brief: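 Stalled E. coli RNA polymerase transcribed the designs on Illumina sequencing-chip clusters. SNAP-549-labelled MS2 coat protein was titrated from 0.7 or 1.5 nM, doubling to 3 µM, without and then with constant ligand, in 100 mM Tris-HCl pH 7.5, 80 mM KCl, 4 mM MgCl2, BSA, DTT, yeast tRNA and Tween-20. Per-cluster binding curves were fitted to green signal normalised to red-channel RNA signal and control-cluster median Fmax. The apparent Kd is the median of the filtered fits.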

[1] = designed as: ON switch for flavin mononucleotide, no ligand
[2] = ligand present: flavin mononucleotide, designed as: ON switch for flavin mononucleotide
[3] = designed as: OFF switch for flavin mononucleotide, no ligand
[4] = ligand present: flavin mononucleotide, designed as: OFF switch for flavin mononucleotide

Sequence	apparent Kd [1] [nM]	apparent Kd [2] [nM]	apparent Kd [3] [nM]	apparent Kd [4] [nM]
GUAGCAUACCGAGGAUAUUCAUACCGGAAACGGACAUGAGGAUCACCCAUGUGGCGAAAGCCUUAGGAGAAGGCGGAAUGCUAC	16.4	12.3		
CUAUUUAAUGCCUCAUGUACAUGAGGAUCACCCAUGUUAACUUAGGAUAUAUUUAUAUUGAUAGAGUAGAAGGAAGUACUAUUU			25.4	27.3
GGUGGUGUCCGAGGAUAUCGUUAGGCGUUGUUGCGAGAAGGCGGACAUGAGGAUCACCCAUGUUUGAUGAAAGAGGAGGUUGUG			98.5	123
AGUAGAUCAGGAUAUACAUAAAUGAUAAUUAUGUAAAUUCUACAUGAGGAUCACCCAUGUAGAAGGGAUCUACA			14.4	14
GAUUAACAUGAGGAUCACCCAUGUGAGGAUAUGGACUGGCUCACUUUCCGAUUCCCGUCUAGAAGGCGCAUCUU			38.3	38.3
GAAUUCGCAUGAGGAUAUGCUCCCGUUUCGGGAGCAGAAGGCAUGUCAUAAGACAUGAGGAUCACCCAUGUAGUUAAGAUUGAA	196	11.3		
UUUUUGUGAGGAUAUACGUAGUAGAACAAUAGUACUACUACGUAGAAGGCACAUGAGGAUCACCCAUGUUCCUC			47.6	339
GUCAGCUCGUGAGGAUAUACAACACUGCUUCGGCUGUGUAUUAAGAUCACAUGAGGAUCACCCAUGUAGAAGGCACGAGCUGAU			13.5	202
CCCACGAAAGUCGAACGAUGUAGCAGAAGGACAAUAACAUGACAUGAGGAUCACCCAUGUGCCAUGUAGGAUAUGCUACAUGGG			8.24	7.14
UCUUAAGGAGGAUAUACAUGAGGAUCACCCAUGUAUGACCGCAGGGCGUCCUUGUAUCGUAGAAGGCCUCGGUA			33.3	43.6
CAAAACGAGGCAGGAUAUCAAUACAUGAGGAUCACCCAUGUGUGACGUAGGCCGGUCUUCGUGACUGAGAAGGGUCUCUAGUUA			11	40.5
GUUUUGGGAGGAUAUAUGUGGAUUAUUUUUAUAUGUUAUUUACAUGAGGAUCACCCAUGUAGAAGGUCUAGAGC			163	249
GACAUGAGGAUCACCCAUGUCCAUGCAAGAGUAGUUGAGACCAGAAGGACCGUGCGGAGCGCAGGGUAGGAUAUGGAGCCCUCA	32.4	9.46		
UUACUAUAACAGAAGGGUAGAUAGUAUAUAAAUGCAGGAUAUGUUACAUGAGGAUCACCCAUGUUUCACCCACAUGAGGAUCAC			28.5	40.7
ACAUGAGGAUCACCCAUGUAGAAUGAAGAAGGUAGAUACUUGAGGAUCACCCAUGUACAUGGGACUAAGGAUAUUCUAAUAAUU	144	105		
AAAAAAAGAUCACAGGAUAUACGAAAAAAAACAUGAGGAUCACCCAUGUAAAAAAAAAAAAAAAAGUAGAAGGGUGAUCCAAAAAA	160	279		
UUUGCAUGACGAGGAUAUCAUUUAUUUCUUGAUUGAGAAGGCGUUCUUUUUAAUACCUAACAUGAGGAUCACCCAUGUGACAGU	17.9	13.2		
CAUUAAUUAAUUAGUUUAUACAUACAGGAUAUGUUACAUGAGGAUCACCCAUGUUUACAUGGGAUACAGAAGGGUAAAUAAAGA			477	310
UGAUAGGACAGAGGAUAUACGUAUAGUUACCUCUACAUGAGGAUCACCCAUGUAGAAGGCUGUCCUAUCUAAGUCGGAAACGAC			4.77	5.78
UUGGGCGUCGUAGGAUAUGUAGGAUAUUCCUACAUGAGGAUCACCCAUGUUGACAUGGAAGAAGGACAGAAGGACGAUGUCCAU	278	4.67		
AGUUGACGAGAAGGAUAUCCGAACCUUUAAAGAGGAGAAGGUCUAUCAACAUGAGGAUCACCCAUGUACAUCGCUCGGGUGUCC			82.2	306
CCCGAGUUAGGAUAUCGGACUGGCCCGCACAGGCUAGCAAUUGAGAAGGAACAUGAGGAUCACCCAUGUGAGUA			24.2	61.6
UCGAACGGAAACAAAGUCGAUAGACAUGAGGAUCACCCAUGUAAGGAUAUGCCUACUAAAAGUAGGCAGAAGGUACGCGUUCGA			18.9	28.1
AAUAUGAGCUGGAAUAAACCUUGAACAUGAGGAUCACCCAUGUAGGAUAUCAGCACGAUAAGUGCUGAGAAGGACAACCAGCUC			13.6	15.3
GUCCUACAUGAGGAUCACCCAUGUCAGGAUAUGUAGCGUCCGGGCCAUAAGGCUCGGAGCAGAAGGGACAGGUG			13.8	18.2
AGAAACUACGAGAAGGACAUGUGGUCCUUCUAAAACAUGAGGAUCACCCAUGUAGGAUAUCGUAGUUUCAGGAUCGUGAGAUCA			35.5	7.27
GUAAAUCAUGUAGGAUAUGCAUGGCGAAGCUACGCAGAAGGACAUGAGGAUCACCCAUGUUAAAGCUACCGAGUUCGGUGGCAA			133	162
AGUCGGAGCAGAGGAUAUACAUGAGGAUCACCCAUGUAAAUGAAAGAUAAGCUGGAAACAGCAAUGUAGAAGGCUGCUCCGACA			19.2	91.6

Sequence	apparent Kd [1] [nM]	apparent Kd [2] [nM]	apparent Kd [3] [nM]	apparent Kd [4] [nM]
AGCAAGAGAGGAUAUACAUAGGAAAAAAAAGUCUGAUCCCUACAUGAGGAUCACCCAUGUAGAAGGCUCUGGCA			69.5	24.7
ACUAGAUGAGGAUAUGCAUAUUUUCGUGUUCUUCUAGGUUAACAUGAGGAUCACCCAUGUAGAAGGCGUCUAUG			21.1	47.6
UUCAUGUGAGGAUAUAGUACUCCUUCUAUUAUUUUUGAGUAUUAGAAGGCACAUGAGGAUCACCCAUGUAGUAC			28.1	46.9
UGUCGGAGCAGAGGAUAUUACAUGAGGAUCACCCAUGUAUGCACCAAUAGCUGGAAACAGCAAUGUAAGAAGGCUGCUCCGACA			5.38	15.2
CGCCAUCCCGUUGGCGUGAGGAUACCAGAAGGGACGAUCUCACAUGAGGAUCACCCAUGUUAUAGUCAGGAUAUGGGUUCAUCA	135	14.2		
GUGCAUUCGUAGAAGGGUGACAUGAGGAUCACCCAUGUGCGCUGGGCUCGGGAGGCAUCAGCGCCACAGGAUAUACGAAGCACC	66.8	48.6		
UGUCGGAGCAGAGGAUAUGACAUGAGGAUCACCCAUGUAUGAACCAAUAGCUGGAAACAGCAAUGUAAGAAGGCUGCUCCGACA			5.98	6.79
ACGUGUUAUACAGGAUAUGUUUAGGUACAAUCAUCCAGAUAUUAAUUUAUAACAGAAGGGUAAACAUGAGGAUCACCCAUGUCA			18.4	15.1
AAUAGGUUUCCCGGUGGUUAAUACAUGAGGAUCACCCAUGUCAAGGAUAUAGCCGUAUAACCAGGUUAGAAGGUGACUAAAUGA			67.5	120
UAUAUUUUUAUAGGAUAUGGAUAUGAUGCAUAUCCAGAAGGGUGAAUAUAAUAUUUUCUGUACAUGAGGAUCACCCAUGUUUAU	235	72.2		
CAUGGACGGUUAGGAUAUGACCUUUAAUGAAAGUCAGAAGGGAUCGCACAUGAGGAUCACCCAUGUCGCAGACUCGGGCGACUU			14.9	21.1
UGUGUAACGGAGGAUAUAGGACUUCAACGAAGACUAGAAGGCCGAACAUGAGGAUCACCCAUGUGGUCCUCCGU			11.9	14.9
GUGCCUAACUAGAAGGCCGAUAGCAAAGCUAUCGGAGGAUAUGGGUUCCGGAAACGGACAUGAGGAUCACCCAUGUGGCACAAA	86.5	12.8		
GCUGACGAUGUAGGAUAUCUCGACGAUAAGUCGAGAGAAGGACAUGAGGAUCACCCAUGUCUCAAAACGUCAGCGAGGAAACUC			16.4	17.4
GAUAGGACAGAGAAGGACAUAGCUAGAGAUACUAGCAUAAGAACUUUCACAUGAGGAUCACCCAUGUAGGAUAUCUGUCCUAUC			4.96	5.53
AUACAUGAGGAUCACCCAUGUAAUUAAUUAAUUAAUAAGAUCUAGGAUAUCAGCUCGUUUAGAGCUGAGAAGGAGAUCACAUGU	23.4	13.1		
UGGUACUAGGGAGGAUAUGGGAAGAUACAUGAGGAUCACCCAUGUUUAAGAAUGCGGAGAGGCAACUAGAAGGCCCUAGUACCU	351	18.9		
GCGCUAAAACAGAAGGCCAAAUACAUGAGGAUCACCCAUGUCGAAUCAUGGAGGAUAUGUUAUUAAUUACUCGCAGAUGAGCGC	104	11.8		
ACGUGACGGAGCGCGAGUGGACGGAGAAGGCAGACAUGAGGAUCACCCAUGUGAGCCUGCUAUUCUGAGGAUAUCCGUCCGCAC			32.5	203
UUUUAACAUGAGGAUCACCCAUGUGAGGAUAUCGAAAUUUAUAUUAAUAUUAUUAUAUCGAGAAGGCACAUUUU			92.3	91.3
GCAACGCUUGACAUGAGGAUCACCCAUGUUAGAUUGUUAUGUCAGGAUAUAGUCUAGAAACUAGACUAGAAGGGAUAUGUUGCU	269	44.2		
CUUUUGUGAGGAUAUUCGUAGUAAAUGAAUAAAAUUAUUACGGAGAAGGCACAUGAGGAUCACCCAUGUUCCUC			42.2	343
GCGUAAGAAUUAAUUGUGACUGACAGAAGGCAAUAGUAUGUGUCCGACAUGAGGAUCACCCAUGUUGAGGAUAUGUCUUGACGC			4.64	5
UCUGGAGGAAAACAGACGAAGUGGCCAGAAGGUGAAUGCCACAUGAGGAUCACCCAUGUUUCGAUCAAGGAUAUGGUUUCUCAC	185	72.4		
GCAUACAUUCGAGGAUAUCGGUGAACAAAUUAACGAGAAGGCGAUAGAAUGUUUAAUCUUAUAAACAUGAGGAUCACCCAUGUA	35.2	25.2		
CUGAGCUGAGGAUAUACAUGAGGAUCACCCAUGUGUUCCAGCUUGGGUACAGGCACAUGUAGAAGGCAGUUCGG			55.1	21.4
GUCUACAUGACAUGAGGAUCACCCAUGUGUUAUAUUUUUACUAAGGAUAUAUUUUUAAUGUUGAGAUAGAAGGUAGUUUCGGUC			43	45.5
